Autophagy HCS: modulators of autophagy; AID 463193; hit rate 0.98% among 190,000; calls only at 10 µM (by protocol); MEF GFP-LC3 puncta imaging; test concentration mostly 10 µM;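 active means percentage of spot-positive cells more than 3 SD above its plate mean, without a fluorescence outlier flag or 80% toxicity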
L major viab: reduces viability of Leishmania major promastigotes. hit rate 9% among 200,000. inhibition, % at 10 µM. resazurin fluorescence viability; in the data active means inhibition above about 50%;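 further: promastigotes grown with compound for 44 hours at 28 °C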
Dynein transport: dynein cargo transport inhibition. 3617.4 mouse cells, GR-EGFP nuclear translocation imaging; test concentration mostly 20 µM; stimulated with dexamethasone, 1 µM; stronger effect = lower value. z-score, hits read low. hit rate 0.47% among 220,000. AID 1381;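 active means plate z-score of nuclear minus cytoplasmic receptor signal below a set negative limit, without overly bright fluorescence or cell loss, cut at about -3.5 in these data, passing the limit was not always enough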;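 further: z-score of nuclear minus cytoplasmic ring GR-EGFP intensity difference per well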
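Also added – dexamethasone, 1.0 µM final · Buffer or medium – tet-free, stripped-serum medium · Schedule – induction 48 h, compound 1 h, agonist 30 min · Detection – formaldehyde fixation, Hoechst nuclear stain, 10x automated fluorescence imaging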
HCT116 bCat-KO: beta-catenin-lacking colon tumor cell growth suppression; HCT116 beta-catenin knockout viability, CellTiter-Glo, 60 h; stronger effect = lower value; AID 818; hit rate 1.5% among 140,000; viability, % at 10 µM;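 active means viability at or under a set limit, the compound median less 4 SD, cut at about 6% in these data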
HCT116 PTEN-null: growth suppressors of cells with PTEN tumor suppressor deletion; HCT116 PTEN-null viability, CellTiter-Glo, 60 h; stronger effect = lower value; viability, % at 10 µM; hit rate 1.2% among 140,000; AID 827;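 active means viability at or below a set limit, 4 SD under the median of all tested compounds, cut at about 3.7% in these data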;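 further: PTEN knockout HCT116 line with beta catenin targeted HCT116 as companion control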
A number is an active result; – = inactive; · = not tested or not shown; + = active, no number. A selection: hits, their analogues and other compounds. The true share with any hit is near 9.2%.

SMILES	Autophagy HCS	L major viab	Dynein transport	HCT116 bCat-KO	HCT116 PTEN-null
O=C(NCc1ccccc1)c1ccc(Cl)cc1	·	·	–	·	·
Cc1ccc(S(=O)(=O)NC(=O)c2cccn2C)cc1	–	–	–	–	–
CCCCOC(=O)Cn1c(=N)n(CCN2CCOCC2)c2ccccc21	–	–	–	·	·
Cc1cccc(C)c1NC(=O)CN(C)CC(=O)Nc1ccccc1Oc1ccccc1	–	–	–	·	·
NS(=O)(=O)c1ccc(O)c(N2C(=O)c3cccc4c(C(=O)c5ccccc5)ccc(c34)C2=O)c1	–	–	–	·	·
CCOc1ccccc1CNCCOC	–	–	–	·	·
CCN1CCN(C(=S)Nc2ccc(Cl)c(Cl)c2)CC1	–	84	–	–	–
O=[N+]([O-])c1cc(Br)cc(/C=N/n2cnnc2)c1O	–	–	–	·	·
C=CCN(C(=O)c1ccc(Cl)cc1)c1ccccc1C(=O)NCC(=O)O	·	·	–	·	·
COc1ccc(C(=O)c2sc3nc(-c4ccccc4)ccc3c2N)cc1	+	–	–	–	–
Cc1ccc(C(=O)Nc2ccccc2-c2ccccc2)cc1S(=O)(=O)Nc1cccc(C)c1C	–	62.7	–	–	–
CN1C2C=C3C(C#N)=C(N)C(C#N)(C#N)C(c4ccc(Br)cc4)C3C1CC2 (stereo not given)	–	98	–	–	–
Cc1cccc(NC(=O)c2cc(NC(=O)C3CCCCC3C(=O)O)ccc2N2CCCCC2)c1 (stereo not given)	–	–	–	–	–
Cc1ccc(-c2csc(NC(=O)C3=NN(c4ccccc4)C(=O)CC3)n2)cc1	–	–	–	–	–
O=C(CN(c1ccccc1)S(=O)(=O)c1ccccc1)NCCSCc1ccco1	–	68	–	–	–
Cc1c(N=Nc2c(-c3ccc([N+](=O)[O-])cc3)[nH]n(C(N)=S)c2=O)cccc1[N+](=O)[O-]	–	65.3	–	·	·
COC(=O)c1cc(OC)c(OC)cc1NC(=S)N1CCCC1	–	88	–	·	·
CCOC(=O)/C(=C/C1=CC(=C/N(C)C)/C(=O)O1)C(C)=O	·	·	–	·	·
Cc1cccc(/C=N\NC(=O)c2sccc2-n2cccc2)c1	–	–	–	–	–
C/C(=N\NC(=O)COc1ccc(C)cc1C(C)C)c1cc2ccccc2o1	–	–	–	–	–
O=C(CN(CCc1ccccc1)S(=O)(=O)c1ccc(Cl)cc1)N/N=C/c1ccc2c(c1)OCO2	–	–	–	–	–
CCOC(=O)N1CCN(CC(=O)Nc2ccc(F)c(F)c2)CC1	–	–	–	·	·
Cc1ccn2c(C(=O)N/N=C\c3ccc4c(c3)OCO4)c(C)nc2c1	–	85	–	–	–
CCCCC(=O)Nc1cccc(NC(=S)NC(=O)Cc2ccccc2)c1	–	52.4	–	–	–
O=C(Nc1ccc(NC(=S)NC(=O)c2ccccc2F)cc1)c1cccs1	–	95.7	–	·	·
SMILES	Autophagy HCS	L major viab	Dynein transport	HCT116 bCat-KO	HCT116 PTEN-null
CCOc1ccc(NC(=O)c2ccc(NC(=O)c3cn4c5c(c(N6CCN(C)CC6)c(F)cc5c3=O)OCC4C)cc2)cc1 (stereo not given)	–	93	–	2.3	2.2
O=C(CCl)Nc1ccccc1Sc1ccc(Cl)cc1	–	–	–	2.1	2.5
C=CCc1ccccc1OCC(O)CN1CCN(c2ccc(C)cc2)CC1 (stereo not given)	–	69.3	–	–	–
Cc1ccc(Nc2nc(CSc3nnc(-c4cccnc4)n3-c3ccccc3C)cs2)cc1	–	97.0	–	–	–
CN(C)c1nc2ccc(OCCN3CCCCC3)cc2s1	–	60	–	–	–
CCN1C(=O)/C(=C\c2ccco2)C(C(=O)OC)=C1C	–	–	–	–	–
Cc1cc(N2CCN(S(=O)(=O)c3ccccc3)CC2)c2ccccc2n1	–	–	–	–	–
CCOC(=O)N1CCN(C(=S)Nc2cc(OC)c(OC)cc2C(=O)OC)CC1	–	–	–	–	–
CCCCOc1ccccc1NC(=O)Cn1c(-c2nonc2N)nc2ccccc21	+	–	–	1.8	1.6
COc1ccc(S(=O)(=O)NCC2CCC(C(=O)NCC(OC)OC)CC2)cc1 (stereo not given)	–	–	–	·	·
COc1ccc(Nc2ncnc3ccccc23)c(OC)c1	–	–	–	–	–
Cc1ccsc1C(=O)N1CCC(N2CCC(C(=O)NCC3CCCO3)CC2)CC1 (stereo not given)	–	–	–	·	·
CCCCN(C)C(=O)CC(NS(=O)(=O)c1ccc(NC(C)=O)cc1)C(C)C (stereo not given)	–	50	–	·	·
CC1CCc2c(nc3ncnn3c2N2CCN(c3ccccc3)CC2)C1 (stereo not given)	·	51.7	–	–	–
O=C(CCNC(=O)c1ccccc1Cl)Nc1nc(-c2ccc(F)cc2)cs1	–	–	–	–	–
CS/C(=N\N(C)C(N)=O)c1ccccc1	–	69	–	–	–
Cc1noc(C)c1S(=O)(=O)N1CCC(C(=O)NC2CCCc3ccccc32)CC1 (stereo not given)	–	60.2	–	–	–
CCN(CC)CCSc1nc2ccccc2c(=S)n1-c1ccccc1	–	82	–	·	·
CC(C(=O)Nc1cccc([N+](=O)[O-])c1)N1CCN(C/C=C/c2ccccc2)CC1 (stereo not given)	–	82	–	–	–
CC(C)(C)CC(=O)O/N=C(\N)c1ccccn1	–	–	–	–	–
C=CCC(C#Cc1ccccc1)[N+](C)(C)CC=C (stereo not given)	–	–	–	–	–
CC(C)c1ccc(NC(=O)Cn2cccc2C2=NC(c3ccccc3)CO2)cc1 (stereo not given)	–	86.8	–	–	–
Cc1cc(C)c2nc(N3CCC(C(=O)NCCCN4CCCCC4)CC3)sc2c1	–	97	–	3.1	2.3
N#CC1=C(N)Oc2cc3ccccc3cc2C1c1cccnc1 (stereo not given)	–	85	–	–	–
CCCN(CC1CC1)S(=O)(=O)c1ccc(-n2cnnn2)c(OC)c1	–	–	–	–	–
SMILES	Autophagy HCS	L major viab	Dynein transport	HCT116 bCat-KO	HCT116 PTEN-null
Cc1ccc(S(=O)(=O)N2c3ccccc3-c3c(ssc3=S)C2(C)C)cc1	–	99	–	–	–
COc1cc(C2C(C(=O)OC(C)C)=C(C)Nc3ncnn32)cc(OC)c1OC (stereo not given)	+	–	–	–	–
Cc1noc(C)c1NC(=O)NC(c1ccccc1)c1ccccc1	·	·	–	·	·
COC(=O)c1ccc(CNC(=O)CN(CCC(C)C)S(=O)(=O)c2ccc3c(c2)OCCO3)cc1	–	56	–	–	–
O=C1CC2C(=O)NCCN2C(=NC(=O)c2ccccc2)N1 (stereo not given)	–	–	–	·	·
Cc1ccc(NC(=O)c2cncc(Br)c2)cc1S(=O)(=O)N(C)C	–	–	–	–	–
CCNC(=O)/C(C#N)=C/c1c(N(Cc2ccccc2)Cc2ccccc2)nc2ccccn2c1=O	–	56	–	–	–
CCn1c(=O)[nH]c(=O)c2c(N)c(C(=O)c3ccccc3OC)sc21	–	–	–	–	–
O=C(COC(=O)c1cc(-c2cccc3ccccc23)nc2ccccc12)NC1CCS(=O)(=O)C1 (stereo not given)	–	69.2	–	–	–

Screening results from PubChem.
